According to ChEMBL document CHEMBL3091284, “Hygrocins C-G, cytotoxic naphthoquinone ansamycins from gdmAI-disrupted Streptomyces sp. LZ35” (J Nat Prod, 2013):
Activity calls are given as the source filed them. The rule behind the calls is not given here.

test system: HepG2; experiment: Cytotoxicity against human HepG2 cells assessed as growth inhibition up to 10 uM by MTT assay; format: functional, cell-based
Method in brief: (§1)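 MTT viability/proliferation assay on human cancer lines (breast MDA-MB-431, prostate PC3, alveolar basal epithelial A549, colorectal SW620, hepatocellular HepG2). Compounds tested up to a maximum of 10 μM, with activity judged relative to control and IC50 derived. Cisplatin at 5 μg/mL served as positive control.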

| Compound | growth inhibition (GI) |
| --- | --- |
| CC[C@@H]1/C=C/[C@H](O)[C@H](C)OC(=O)/C(C)=C/[C@@H]2C(=O)NC3=CC(=O)c4c(cc(C)c(O)c4C(=O)CC1)[C@@]32O | inactive |
| CCC1/C=C/[C@H](O)[C@H](C)OC(=O)[C@@]2(C)C=CC(=O)NC3=C2C(=O)c2c(cc(C)c(O)c2C(=O)CC1)C3=O (stereo partly specified) | inactive |
| CCC1/C=C/[C@H](C(C)O)OC(=O)[C@@]2(C)C=CC(=O)NC3=C2C(=O)c2c(cc(C)c(O)c2C(=O)CC1)C3=O (stereo partly specified) | inactive |

test system: SW-620; experiment: Cytotoxicity against human SW620 cells assessed as growth inhibition up to 10 uM by MTT assay; format: functional, cell-based; method in brief: as §1

| Compound | growth inhibition (GI) |
| --- | --- |
| CC[C@@H]1/C=C/[C@H](O)[C@H](C)OC(=O)/C(C)=C/[C@@H]2C(=O)NC3=CC(=O)c4c(cc(C)c(O)c4C(=O)CC1)[C@@]32O | inactive |
| CCC1/C=C/[C@H](O)[C@H](C)OC(=O)[C@@]2(C)C=CC(=O)NC3=C2C(=O)c2c(cc(C)c(O)c2C(=O)CC1)C3=O (stereo partly specified) | inactive |
| CCC1/C=C/[C@H](C(C)O)OC(=O)[C@@]2(C)C=CC(=O)NC3=C2C(=O)c2c(cc(C)c(O)c2C(=O)CC1)C3=O (stereo partly specified) | inactive |

test system: A549; experiment: Cytotoxicity against human A549 cells assessed as growth inhibition up to 10 uM by MTT assay; format: functional, cell-based; method in brief: as §1

| Compound | growth inhibition (GI) |
| --- | --- |
| CC[C@@H]1/C=C/[C@H](O)[C@H](C)OC(=O)/C(C)=C/[C@@H]2C(=O)NC3=CC(=O)c4c(cc(C)c(O)c4C(=O)CC1)[C@@]32O | inactive |
| CCC1/C=C/[C@H](O)[C@H](C)OC(=O)[C@@]2(C)C=CC(=O)NC3=C2C(=O)c2c(cc(C)c(O)c2C(=O)CC1)C3=O (stereo partly specified) | inactive |
| CCC1/C=C/[C@H](C(C)O)OC(=O)[C@@]2(C)C=CC(=O)NC3=C2C(=O)c2c(cc(C)c(O)c2C(=O)CC1)C3=O (stereo partly specified) | inactive |

test system: PC-3; experiment: Cytotoxicity against human PC3 cells assessed as growth inhibition up to 10 uM by MTT assay; format: functional, cell-based; method in brief: as §1

| Compound | growth inhibition (GI) |
| --- | --- |
| CC[C@@H]1/C=C/[C@H](O)[C@H](C)OC(=O)/C(C)=C/[C@@H]2C(=O)NC3=CC(=O)c4c(cc(C)c(O)c4C(=O)CC1)[C@@]32O | inactive |
| CCC1/C=C/[C@H](O)[C@H](C)OC(=O)[C@@]2(C)C=CC(=O)NC3=C2C(=O)c2c(cc(C)c(O)c2C(=O)CC1)C3=O (stereo partly specified) | inactive |
| CCC1/C=C/[C@H](C(C)O)OC(=O)[C@@]2(C)C=CC(=O)NC3=C2C(=O)c2c(cc(C)c(O)c2C(=O)CC1)C3=O (stereo partly specified) | inactive |

species on record: Homo sapiens; experiment: Cytotoxicity against human MDA-MB-431 cells assessed as growth inhibition up to 10 uM by MTT assay; format: functional, cell-based; method in brief: as §1

| Compound | growth inhibition (GI) |
| --- | --- |
| CC[C@@H]1/C=C/[C@H](O)[C@H](C)OC(=O)/C(C)=C/[C@@H]2C(=O)NC3=CC(=O)c4c(cc(C)c(O)c4C(=O)CC1)[C@@]32O | inactive |
| CCC1/C=C/[C@H](O)[C@H](C)OC(=O)[C@@]2(C)C=CC(=O)NC3=C2C(=O)c2c(cc(C)c(O)c2C(=O)CC1)C3=O (stereo partly specified) | inactive |
| CCC1/C=C/[C@H](C(C)O)OC(=O)[C@@]2(C)C=CC(=O)NC3=C2C(=O)c2c(cc(C)c(O)c2C(=O)CC1)C3=O (stereo partly specified) | inactive |

test system: not listed separately; experiment: Cytotoxicity against human MDA-MB-431 cells by MTT assay; format: functional, cell-based; method in brief: as §1

| Compound | IC50 [µM] |
| --- | --- |
| CC[C@@H]1/C=C/[C@H](C(C)O)OC(=O)/C(C)=C\[C@H]2C(=O)NC3=CC(=O)c4c(cc(C)c(O)c4C(=O)CC1)[C@@]32O (stereo partly specified) | 3.3 |
| CC[C@@H]1/C=C/[C@H](O)[C@H](C)OC(=O)/C(C)=C\[C@@H]2C(=O)NC3=CC(=O)c4c(cc(C)c(O)c4C(=O)CC1)[C@@]32O | 3 |
| CC[C@@H]1/C=C/[C@H](O)[C@H](C)OC(=O)/C(C)=C\[C@H]2C(=O)NC3=CC(=O)c4c(cc(C)c(O)c4C(=O)CC1)[C@@]32O | 0.5 |

test system: PC-3; experiment: Cytotoxicity against human PC3 cells by MTT assay; format: functional, cell-based; method in brief: as §1

| Compound | IC50 [µM] |
| --- | --- |
| CC[C@@H]1/C=C/[C@H](C(C)O)OC(=O)/C(C)=C\[C@H]2C(=O)NC3=CC(=O)c4c(cc(C)c(O)c4C(=O)CC1)[C@@]32O (stereo partly specified) | 4.5 |
| CC[C@@H]1/C=C/[C@H](O)[C@H](C)OC(=O)/C(C)=C\[C@@H]2C(=O)NC3=CC(=O)c4c(cc(C)c(O)c4C(=O)CC1)[C@@]32O | 5 |
| CC[C@@H]1/C=C/[C@H](O)[C@H](C)OC(=O)/C(C)=C\[C@H]2C(=O)NC3=CC(=O)c4c(cc(C)c(O)c4C(=O)CC1)[C@@]32O | 1.9 |
